A word on the IC50: it is the concentration at which inhibition is half-maximal. For orientation: pIC50 means the negative decadic logarithm of the IC50, by convention in mol/L. In general, inhibition in vivo refers to how much of the control response was suppressed.

For data set [1], the system named is Plasmodium falciparum. Nature of the data set: Antiplasmodial activity against chloroquine-sensitive Plasmodium falciparum F32-Tanzania after 48 hrs by [3H]-hypoxanthine incorporation assay. The data set is classed as functional, organism-based.
Data set [2] has as its system WI-38. As to the kind of experiment: Cytotoxicity against human WI38 cells after 48 hrs by WST-1 assay. The data set is classed as cell-based. The following applies: WI-38, 48 h.
Data set [3] deals with Plasmodium falciparum. As to the kind of experiment: Antiplasmodial activity against asexual erythrocyte stage of chloroquine-resistant Plasmodium falciparum W2 infected in human red blood cells after 48 hrs by lactate dehydrogenase assay. The data set is classed as functional, organism-based. The following applies: W2, 48 h. Put shortly:
(§1)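 P. falciparum asexual blood stages in human A+ erythrocytes, RPMI 1640 with HEPES, NaHCO3, glutamine, glucose, hypoxanthine, gentamycin and 10% human A+ serum. Parasitemia 2%, hematocrit 1%. Eight 2-fold dilutions in triplicate, DMSO at most 1%. After 48 h, growth read by pLDH activity. Artemisinin positive control. IC50 read from graphs.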

A short description of data set [4]: Selectivity index, ratio of IC50 for human WI38 cells to IC50 for asexual erythrocyte stage of chloroquine-sensitive Plasmodium falciparum 3D7 infected in human red blood cells. It counts as toxicity, cell-based. Particulars: read-out: Ratio IC50.
Data set [5] in a line: Selectivity index, ratio of IC50 for human WI38 cells to IC50 for asexual erythrocyte stage of chloroquine-resistant Plasmodium falciparum W2 infected in human red blood cells. The data set is classed as toxicity, cell-based. Particulars: read-out: Ratio IC50.
For data set [6], the system named is HeLa. As to the kind of experiment: Cytotoxicity against human HeLa cells after 48 hrs by WST-1 assay. It counts as functional, cell-based. Put shortly:
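HeLa cells seeded at 6000 per well in medium containing test compounds and incubated 48 h. WST-1 then added for 30 min at 37 °C, absorbance read at 450 nm. Results expressed as percent of untreated control cells; IC50 taken from graphs.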

A short description of data set [7]: Hemolytic activity in human RBC at 10 ug/ml after 1 hr relative to control. Particulars: red blood cells, read-out: Activity. The data set is classed as ADME, cell-based, Erythrocyte. Put shortly:
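Human A+ erythrocytes, 10% (v/v) in PBS, incubated in triplicate with compounds at final 10 µg/mL (DMSO <1%) for 1 h at room temperature with agitation. Mixtures centrifuged 5 min at 2000 rpm, supernatant absorbance read at 550 nm. 1% (v/v) Triton X-100 served as 100% lysis and PBS as 0% lysis.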

In data set [8] the test system is Plasmodium falciparum. Nature of the data set: Antiplasmodial activity against asexual erythrocyte stage of chloroquine-sensitive Plasmodium falciparum 3D7 infected in human red blood cells after 48 hrs by lactate dehydrogenase assay. It counts as functional, organism-based. The following applies: 3D7, 48 h. Summed up:
as §1

The species named for data set [9] is Danio rerio. As to the kind of experiment: Toxicity in 72 hrs post fertilized zebra fish embryo assessed as mortality at 1 ug/ml replaced once daily for 3 days. The data set is classed as organism-based. The following applies: zebrafish, in vivo. Summed up: (§2)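 Dechorionated zebrafish embryos, 25 per condition, duplicate geometric series. The first step spanned 10 to 0.001 µg/mL and the second was narrowed to 10 to 1 µg/mL. Compound was diluted from DMSO in fish medium, final DMSO at most 0.4%. Treatment was renewed daily for 3 days, with untreated and 0.4% DMSO controls. Embryos were observed daily until 72 hpf.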

The species named for data set [10] is Danio rerio. Nature of the data set: Toxicity in 24 to 72 hrs post fertilized zebra fish embryo assessed as death at 3 to 10 ug/ml measured within 1 day post dose. Particulars: zebrafish, in vivo. It counts as organism-based. Summed up: as §2
The species named for data set [11] is Danio rerio. Nature of the data set: Toxicity in 24 to 72 hrs post fertilized zebra fish embryo assessed as percentage of bradycardia developed embryos at 2 to 2.5 ug/ml replaced once daily for 3 days measured each day until 72 hrs post fertilization. It counts as organism-based. The following applies: zebrafish, in vivo. Put shortly: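 Dechorionated zebrafish embryos, 25 per condition, exposed from 24 hpf. Compound in DMSO diluted in zebrafish medium (final DMSO at most 0.4%). Treatment replaced once daily for 3 days, with a narrowed 10–1 µg/mL range run in duplicate. Embryos observed daily to 72 hpf for mortality, disintegration, bradycardia and morphology. Untreated and 0.4% DMSO groups of 25 served as controls.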

Data set [12] relates to Plasmodium berghei. As to the kind of experiment: Antimalarial activity against Plasmodium berghei NK173 infected in Swiss mouse assessed as inhibition of parasitemia at 15 mg/kg, ip qd administered 4 hrs post infection for 3 days measured on day 7 by Giemsa staining based microscopy relative to control. The data set is classed as functional. Put shortly: (§3)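 Female Swiss mice (10 weeks, 25 ± 2 g), groups of five, infected ip with 2 × 10^7 P. berghei NK173 parasitized red cells. 15 mg/kg ip in 7% Tween 80/3% EtOH in sterile water, first dose 4 h post-infection (day 0), then once daily for 3 more days. Parasitemia read on Giemsa-stained tail-blood thin smears (≥500 erythrocytes). Inhibition calculated against vehicle controls at days 5 and 7.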

Data set [13] is filed under the species Danio rerio. Nature of the data set: Toxicity in 24 to 72 hrs post fertilized zebra fish embryo assessed as embryo disintegration at 3 to 10 ug/ml replaced once daily for 3 days. The data set is classed as organism-based. The following applies: zebrafish, in vivo. Put shortly:
as §2

Data set [14] is described as follows: Toxicity in 48 hrs post fertilized zebra fish embryo assessed as embryo mortality at 2 ug/ml replaced once daily for 3 days. The data set is classed as organism-based, Danio rerio. Particulars: zebrafish, in vivo; read-out: Activity. Summed up:
as §2

The species entered for data set [15] is Danio rerio. Nature of the data set: Toxicity in 72 hrs post fertilized zebra fish embryo assessed as death measured after third treatment dose replaced once daily for 3 days. It counts as organism-based. The following applies: zebrafish, in vivo. Summed up: as §2
The species named for data set [16] is Danio rerio. Nature of the data set: Toxicity in 72 hrs post fertilized zebra fish embryo assessed as cumulative mortality measured after third treatment dose replaced once daily for 3 days. It counts as organism-based. The following applies: zebrafish, in vivo. Put shortly: as §2
For data set [17], the species on record is Danio rerio. Nature of the data set: Toxicity in 72 hrs post fertilized zebra fish embryo assessed as morphological changes at 1 ug/ml replaced once daily for 3 days. It counts as organism-based. Particulars: zebrafish, in vivo. Put shortly: as §2
The species entered for data set [18] is Danio rerio. Nature of the data set: Toxicity in 24 to 72 hrs post fertilized zebra fish embryo assessed as death at 10 ug/ml measured within 1 day post dose. It counts as organism-based. Particulars: zebrafish, in vivo. Put shortly: as §2
Data set [19] is filed under the species Danio rerio. As to the kind of experiment: Toxicity in 24 to 72 hrs post fertilized zebra fish embryo assessed as bradycardia at 2 to 2.5 ug/ml replaced once daily for 3 days. The data set is classed as organism-based. Particulars: zebrafish, in vivo. Summed up:
as §2

The species entered for data set [20] is Danio rerio. Nature of the data set: Toxicity in 72 hrs post fertilized zebra fish embryo assessed as body axis deformation measured after third treatment dose replaced once daily for 3 days. The data set is classed as organism-based. Particulars: zebrafish, in vivo. Put shortly:
as §2

For data set [21], the species on record is Danio rerio. Nature of the data set: Toxicity in 72 hrs post fertilized zebra fish embryo assessed as decrease in pericardial function measured after third treatment dose replaced once daily for 3 days. The data set is classed as organism-based. Particulars: zebrafish, in vivo. Summed up:
as §2

For data set [22], the species on record is Danio rerio. Nature of the data set: Toxicity in 48 hrs post fertilized zebra fish embryo assessed as cumulative mortality at 1 to 10 ug/ml replaced once daily for 3 days. The data set is classed as organism-based. The following applies: zebrafish, in vivo, 72 h. Put shortly: as §2
The test system of data set [23] is Mus musculus. As to the kind of experiment: Toxicity in Swiss mouse assessed as mortality at 15 mg/kg, ip qd measured on day 7. It counts as organism-based. Particulars: in vivo.
Data set [24] has as its system Plasmodium berghei. Nature of the data set: Antimalarial activity against Plasmodium berghei NK173 infected in Swiss mouse assessed as inhibition of parasitemia at 15 mg/kg, ip qd administered 4 hrs post infection for 3 days measured on day 5 by Giemsa staining based microscopy relative to control. The data set is classed as functional. Summed up:
as §3

pIC50: −log10 of the molar value. In brackets after ≈: the same amount, converted by molar mass. A value given as a limit tells only on which side of the number the result lay.

Turning to `CCCCCC/C=C\CCCCCCCC(O)C[C@]1(O)C=C[C@@H](O)[C@@H](O)C1` (stereo partly drawn), the IC50 in [1] came to 86.4 µg/mL (≈ 226 µM).
In the case of `CCCCCC/C=C\CCCCCCCC(=O)C[C@@]1(O)C=CC(=O)[C@@H](O)C1`, the IC50 lay within 1.01 to 2.66 µg/mL (≈ 2.67 to 7.03 µM) in [2], 0.48 to 1.27 µg/mL (≈ 1.27 to 3.35 µM) in data set [3] and 1.31 to 3.45 µg/mL (≈ 3.46 to 9.11 µM) in data set [6]. Besides, the selectivity ratio in data set [4] is 2.34; in [5], 2.1. In data set [7], the hemolysis at 1 h, 10 ug/ml is under 1%. In [8], this compound showed a negative logarithm of the IC50 (pIC50) of 5.95 to 6.37.
`CCCCCCCCCCCCCCC[C@@H]1C[C@@]2(O)CC(=O)C=C[C@@]2(O)O1`: the IC50 in data set [2] was 1.04 to 2.73 µg/mL (≈ 2.73 to 7.17 µM); in [3] it was 0.37 to 0.97 µg/mL (≈ 0.972 to 2.55 µM); in data set [6], 1.44 to 3.77 µg/mL (≈ 3.78 to 9.91 µM). In addition, the selectivity ratio stood at 1.51 in data set [4] and 2.81 in data set [5]. For the same compound, the hemolysis at 1 h, 10 ug/ml in data set [7] was under 1%. For the same compound, the negative logarithm of the IC50 (pIC50) in [8] was 5.74 to 6.16.
In the case of `CCCCCC/C=C\CCCCCCC[C@@H]1C[C@@]2(O)CC(=O)C=C[C@@]2(O)O1`, the results for the IC50 in data set [2], in [3] and in data set [6] were 0.6 to 1.58 µg/mL (≈ 1.58 to 4.17 µM), 0.21 to 0.55 µg/mL (≈ 0.555 to 1.45 µM) and 0.8 to 2.1 µg/mL (≈ 2.11 to 5.55 µM), respectively. The Activity result in data set [9] was “Non-Toxic”; in data set [10], “Toxic”; in data set [11], 5%; in data set [13] it was “Toxic”; in data set [15], “Toxic”; in [16], “Toxic”. In addition, the Activity result in [17] is listed as “Non-Toxic”; in data set [18], “Toxic”; in [19], “Toxic”; in data set [20], “Toxic”; in [21], “Toxic”; in [22], “Toxic”. The Activity result in data set [23] is on record as “Toxic”. In addition, the inhibition in vivo at 15 mg/kg in data set [12] was found to be 69.5%; in [24] it was 59.1%. For the same compound, the selectivity ratio in data set [4] came out at 1.76; in data set [5], 2.86. The mortality at 72 h, 2 ug/ml in [14] came out at 60%. In addition, in data set [7], the hemolysis at 1 h, 10 ug/ml is under 1%. The compound also had a pIC50 in data set [8] of 6.05 to 6.47.
In the case of `C[C@@H]1CC[C@H]2[C@@H](C)C(=O)O[C@@H]3O[C@@]4(C)CC[C@@H]1[C@]32OO4` [ARTEMISININ], the 50% inhibitory concentration (IC50) in data set [3] was in the range of 0.01 to 0.035 µg/mL (≈ 0.0354 to 0.124 µM). In data set [8], this compound showed a pIC50 of 7.85 to 8.40.
Take `CC[C@@]1(O)C(=O)OCc2c1cc1n(c2=O)Cc2cc3ccccc3nc2-1` [CAMPTOTHECIN]: the IC50 in data set [2] is 0.03 to 0.086 µg/mL (≈ 0.0861 to 0.247 µM); in data set [6], 0.08 to 0.23 µg/mL (≈ 0.23 to 0.66 µM).
Consider `O=c1c(O)c(-c2ccc(O)c(O)c2)oc2cc(O)cc(O)c12` [QUERCETIN], for which, in data set [8], the pIC50 is 4.76.

The values above are taken from ChEMBL document CHEMBL4190199, “Antimalarial Activities of Alkyl Cyclohexenone Derivatives Isolated from the Leaves of Poupartia borbonica” (J Nat Prod, 2017).
